The test system of experiment [1] is Hep 3B2. Nature of the experiment: Anti-proliferative activity against human Hep3B cells assessed as no change in BAD expression at 80 nM incubated for 24 hrs by qRT-PCR analysis. Type of experiment: functional, cell-based. In general terms: Quantitative PCR measures a nucleic acid by following its amplification.
For experiment [2], the system named is Hep 3B2. Nature of the experiment: Anti-proliferative activity against human Hep3B cells assessed as increase in Caspase 8 expression at 80 nM incubated for 24 hrs by qRT-PCR analysis. The experiment is classed as functional, cell-based.
The test system of experiment [3] is HepG2. Description: Anti-proliferative activity against human HepG2 cells assessed as reduced cell proliferation at 80 nM incubated for 24 hrs by Fluoro Fire-Blue ProViaTox assay. The experiment is classed as functional, cell-based.
The subject of experiment [4] is Hep 3B2. Nature of the experiment: Anti-proliferative activity against human Hep3B cells assessed as increase in expression at 80 nM incubated for 24 hrs by qRT-PCR analysis.
For experiment [5], the system named is Hep 3B2. Description: Anti-proliferative activity against human Hep3B cells assessed as reduction in cell viability at 80 nM incubated for 24 hrs in presence of cisplatin by Fluoro Fire-Blue ProViaTox assay relative to control. Type of experiment: functional, cell-based.
Experiment [6] has as its system Hep 3B2. Nature of the experiment: Effect on human Hep3B cells assessed as reduction in HDAC1 mRNA level at 80 nM incubated for 24 hrs by qRT-PCR analysis. Type of experiment: functional, cell-based. In outline: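 RNA levels of HDAC1 and HDAC2 measured in Hep3B cells after 24 h with 80 nM drug, 17-AAG (50 nM) or the combination (n = 3). Cells grown in EMEM with 10% FBS at 37°C, 5% CO2.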

In experiment [7] the test system is Hep 3B2. Description: Downregulation of STAT3 expression in human Hep3B cells at 80 nM incubated for 24 hrs in presence of GSK343 by qRT-PCR analysis. Type of experiment: functional, cell-based. In outline:
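RNA from Hep3B cells treated 24 h with GSK343 (7 nM) alone or with 80 nM drug; EZH2 and STAT3 levels compared between the two treatments. Cells grown in EMEM with 10% FBS, 2 mM L-glutamine, 37°C, 5% CO2.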

The next experiment relates to Huh-7. Nature of the experiment: Effect on human Huh-7 cells assessed as reduction in HDAC1 mRNA level at 80 nM incubated for 24 hrs by qRT-PCR analysis. Type of experiment: functional, cell-based. The procedure, abridged: (§1)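 HepG2 (EMEM) and Huh7 (DMEM) cells, both with 10% FBS, treated with 30% differentiated-SGBS conditioned medium with or without 80 nM drug. HDAC1 RNA given as fold change versus untreated cells or between treatments (n = 3).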

The subject of experiment [8] is HepG2. Nature of the experiment: Effect on human HepG2 cells assessed as reduction in HDAC1 mRNA level at 80 nM incubated for 24 hrs by qRT-PCR analysis. The experiment is classed as functional, cell-based. In outline:
as §1

In experiment [9] the test system is Hep 3B2. Description: Anti-proliferative activity against human Hep3B cells assessed as reduced cell proliferation at 80 nM for 24 hrs in presence of DZNep by Fluoro Fire-Blue ProViaTox assay relative to control. The arrangement: scale not given: the % may be the effect or the level left. Type of experiment: functional.
Experiment [10] relates to Hep 3B2. Nature of the experiment: Downregulation of STAT3 mRNA expression in human Hep3B cells at 80 nM incubated for 24 hrs in presence of 17-AAG by qRT-PCR analysis. The experiment is classed as functional, cell-based. The procedure, abridged: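 Hep3B cells given 80 nM drug, 17-AAG (50 nM) or both for 24 h. STAT3 and a gene panel (BCL-2, HSP90, ZFP64) measured at RNA level. Triplicates, three independent experiments, mean ± SD.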

For experiment [11], the system named is Hep 3B2. Nature of the experiment: Anti-proliferative activity against human Hep3B cells assessed as increase in cleaved Caspase 9 level at 80 nM incubated for 24 hrs in presence of SGBS CM by Tetraplex-Assay Kit analysis. Type of experiment: functional, cell-based. In outline:
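Hep3B seeded at 20000 cells/well overnight, then treated with 30% differentiated SGBS conditioned medium with or without resminostat 80 nM for 24 h. Tetraplex caspase substrate buffer added during treatment for real-time cleavage read-out: Caspase 3/7 at Ex 535/Em 620 nm, Caspase 8 at Ex 490/Em 525 nm, Caspase 9 at Ex 370/Em 450 nm. Compared with controls or between treatments; n = 3.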

For experiment [12], the system named is Hep 3B2. Description: Anti-proliferative activity against human Hep3B cells assessed as reduction in Vimentin protein expression level by measuring green fluorescence at 80 nM incubated for 24 hrs in presence of SGBS CM by immunofluorescence analysis.
Experiment [13] has as its system Hep 3B2. Nature of the experiment: Anti-proliferative activity against human Hep3B cells assessed as decrease in TNF-alpha mRNA level at 80 nM incubated for 24 hrs in presence of SGBS CM by qRT-PCR analysis. Type of experiment: functional, cell-based.
For experiment [14], the system named is Hep 3B2. Nature of the experiment: Anti-proliferative activity against human Hep3B cells assessed as increase in BAX mRNA level at 80 nM incubated for 24 hrs by qRT-PCR analysis. The experiment is classed as functional, cell-based.
In experiment [15] the test system is Hep 3B2. Description: Upregulation of BAX expression in human Hep3B cells at 80 nM incubated for 24 hrs by qRT-PCR analysis. The experiment is classed as functional, cell-based. In outline: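 RNA levels of BCL-2, BIM, BAX and BAD measured in Hep3B cells after 24 h with 80 nM drug. Triplicates, three independent experiments, t-test.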
The subject of experiment [16] is Hep 3B2. Nature of the experiment: Effect on human Hep3B cells assessed as reduction in HDAC2 mRNA level at 80 nM incubated for 24 hrs in presence of SGBS CM by qRT-PCR analysis. The experiment is classed as functional, cell-based. The procedure, abridged: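 Hep3B cells exposed to 30% conditioned medium from differentiated SGBS adipocytes, with or without 80 nM drug. HDAC1, 2 and 3 RNA given as fold change versus untreated cells or between treatments.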

The subject of experiment [17] is Hep 3B2. Nature of the experiment: Anti-proliferative activity against human Hep3B cells assessed as decrease in leptin mRNA level at 80 nM incubated for 24 hrs in presence of SGBS CM by qRT-PCR analysis. The experiment is classed as functional, cell-based.
Experiment [18] concerns Hep 3B2. Description: Anti-proliferative activity against human Hep3B cells assessed as reduction in cell viability at 80 nM measured after 24 hrs in presence of 17-AAG by Fluoro Fire-Blue ProViaTox assay. The note with it: Hep 3B2, time 24.0 hrs.
Experiment [19] has as its system HepG2. Description: Anti-proliferative activity against human HepG2 cells assessed as reduced cell proliferation at 80 nM incubated for 24 hrs in presence of SGBS CM by Fluoro Fire-Blue ProViaTox assay. Type of experiment: functional, cell-based.
Experiment [20] deals with Hep 3B2. Description: Anti-proliferative activity against human Hep3B cells assessed as reduction in cell viability at 80 nM measured after 24 hrs in presence of 17-AAG under SGBS CM treatment by Fluoro Fire-Blue ProViaTox assay relative to control.
The test system of experiment [21] is Hep 3B2. Description: Anti-proliferative activity against human Hep3B cells assessed as increase in Caspase 7 expression at 80 nM incubated for 24 hrs by qRT-PCR analysis. The experiment is classed as functional, cell-based.
Experiment [22] has as its system Hep 3B2. Description: Downregulation of EZH2 expression in human Hep3B cells at 80 nM incubated for 24 hrs in presence of GSK343 by qRT-PCR analysis. Type of experiment: functional, cell-based.
In experiment [23] the test system is Hep 3B2. Nature of the experiment: Downregulation of BCL2 expression in human Hep3B cells at 80 nM incubated for 24 hrs by qRT-PCR analysis. Type of experiment: functional, cell-based.

Active and inactive are the calls of the source. No cut-off for these calls is given here.

Regarding `CN(C)Cc1ccc(S(=O)(=O)n2ccc(/C=C/C(=O)NO)c2)cc1` [RESMINOSTAT], the result with Hep 3B2 [1], with Hep 3B2 [2], in the experiment on HepG2 [3], in the experiment with Hep 3B2 [4], with Hep 3B2 [5] and in the experiment on Hep 3B2 [6] was Active. Besides, the result with Hep 3B2 [7], with Huh-7, in the experiment on HepG2 [8], in the experiment on Hep 3B2 [10], in the experiment on Hep 3B2 [11] and with Hep 3B2 [12] was Active. Also, the outcome in the experiment on Hep 3B2 [13], in the experiment on Hep 3B2 [14], in the experiment on Hep 3B2 [15], in the experiment on Hep 3B2 [16], in the experiment on Hep 3B2 [17] and with Hep 3B2 [18] was Active. For the same compound, the result in the experiment with HepG2 [19], with Hep 3B2 [21], in the experiment with Hep 3B2 [22] and in the experiment with Hep 3B2 [23] was Active. For the same compound, the figures for the Activity in the experiment on Hep 3B2 [9] and in the experiment with Hep 3B2 [20] were 11.76% and 31.47%, respectively.

Source of the values: ChEMBL document CHEMBL5674881, “The therapeutic properties of resminostat for hepatocellular carcinoma” (2018).
